The species named for data set [1] is Homo sapiens. As to the kind of experiment: Selectivity ratio of inhibition of recombinant human CYP1A2 to IC50 for inhibition of recombinant human soluble epoxide hydrolase.
A short description of data set [2]: Apparent permeability across apical to basolateral side in human Caco-2 cells at 10 uM measured after 2 hrs by LC-MS/MS analysis. Particulars: caco-2, 2 h. (In general: Caco-2 cells form a polarised layer with tight junctions and transporters.)
Data set [3] in a line: Selectivity ratio of inhibition of recombinant human CYP2C9 to IC50 for inhibition of recombinant mouse soluble epoxide hydrolase.
A short description of data set [4]: Efflux ratio of apparent permeability across basolateral to apical side over apical to basolateral side in human Caco-2 cells at 10 uM measured after 2 hrs by LC-MS/MS analysis.
Data set [5] is filed under the species Homo sapiens. As to the kind of experiment: Selectivity ratio of inhibition of recombinant human CYP2C19 to IC50 for inhibition of recombinant human soluble epoxide hydrolase.
Data set [6] is filed under the species Homo sapiens. As to the kind of experiment: Selectivity ratio of inhibition of recombinant human CYP2D6 to IC50 for inhibition of recombinant human soluble epoxide hydrolase.
The species named for data set [7] is Homo sapiens. Put plainly: Selectivity ratio of inhibition of recombinant human CYP2C9 to IC50 for inhibition of recombinant human soluble epoxide hydrolase.
Data set [8] is filed under the species Homo sapiens. As to the kind of experiment: Selectivity ratio of inhibition of recombinant human CYP3A4 to IC50 for inhibition of recombinant human soluble epoxide hydrolase using DBF as substrate.
Data set [9] can be described thus: Selectivity ratio of inhibition of recombinant human CYP2D6 to IC50 for inhibition of recombinant mouse soluble epoxide hydrolase.
For data set [10], the species on record is Homo sapiens. Put plainly: Selectivity ratio of inhibition of recombinant human CYP3A4 to IC50 for inhibition of recombinant human soluble epoxide hydrolase using 7-BFC as substrate.
Data set [11] in a line: Selectivity ratio of inhibition of recombinant human CYP3A4 to IC50 for inhibition of recombinant mouse soluble epoxide hydrolase using 7-BFC as substrate.
Data set [12] is described as follows: AUClast in CD-1 mouse at 1 mg/kg, ip measured up to 24 hrs by LC-MS analysis. In kind it is ADME, organism-based. Also on record: route intraperitoneal, dose 1 mg/kg, time <=24. Particulars: in vivo. The procedure, abridged:
(§1)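 Single dose, 1 mg/kg, given to mice intravenously or intraperitoneally. Parameters are taken from the plasma concentration–time profile: T1/2, Tmax, Cmax, C0 (iv only), AUClast, AUCINF_obs, Vz and Cl. Bioavailability is derived from ip versus iv exposure.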

The test system of data set [13] is Mus musculus. As to the kind of experiment: Protection against cerulein-induced acute pancreatitis in C57BL/6J mouse assessed as reduction in MCP1 mRNA level at 3 mg/kg administered 24 hrs post-cerulein addition and measured after 24 hrs by Trisure-reagent based RT-PCR analysis. In kind it is functional, organism-based. The essentials:
(§2)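 Post-induction (treatment) protocol in C57BL/6J mice. Acute pancreatitis is induced by several cerulein administrations, followed by ip sEH inhibitor at 3 or 30 mg/kg. Pancreatic mRNA of TNF-α, IL-1β, MCP-1 and ATF3 is quantified against control and cerulein-only groups. Mean ± SEM, n = 5 per group.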

The subject of data set [14] is Mus musculus. As to the kind of experiment: Protection against cerulein-induced acute pancreatitis in C57BL/6J mouse assessed as reduction in edema at 30 mg/kg administered twice per day for 5 days followed by cerulein addition and measured 24 hrs post-last dose by H and E staining based histological analysis. It is filed as functional, organism-based. The settings on record: time 6.0 day. The essentials:
(§3)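 H&E-stained pancreas sections are scored for edema and inflammation. Groups are control, cerulein and cerulein plus inhibitor, in both the pre-induction and post-induction cerulein acute pancreatitis models in mice.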

Data set [15] in a line: Clearance in CD-1 mouse at 1 mg/kg, ip measured up to 24 hrs by LC-MS analysis. It is filed as ADME, organism-based. Particulars: in vivo. The procedure, abridged: as §1
Data set [16] has as its system Mus musculus. As to the kind of experiment: Protection against cerulein-induced acute pancreatitis in C57BL/6J mouse assessed as reduction in ATF3 mRNA level at 30 mg/kg administered twice per day for 5 days followed by cerulein addition and measured 24 hrs post-last dose by Trisure-reagent based RT-PCR analysis. It is filed as functional, organism-based. Particulars: time 6.0 day. The procedure, abridged:
(§4)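 Pre-induction (prevention) protocol in C57BL/6J mice. Inhibitor is given ip at 30 mg/kg before cerulein induction of acute pancreatitis. Pancreatic mRNA of TNF-α, IL-1β, MCP-1 and ATF3 is compared with control and cerulein-only mice. Mean ± SEM, n = 5 per group.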

The nature of data set [17]: AUC (infinity) in CD-1 mouse at 1 mg/kg, ip measured up to 24 hrs by LC-MS analysis. It is filed as ADME, organism-based. Also on record: route intraperitoneal, dose 1 mg/kg, time <=24. The settings on record: in vivo. The procedure, abridged: as §1
The subject of data set [18] is Mus musculus. Put plainly: Protection against cerulein-induced acute pancreatitis in C57BL/6J mouse assessed as reduction in TNF-alpha mRNA level at 30 mg/kg administered twice per day for 5 days followed by cerulein addition and measured 24 hrs post-last dose by Trisure-reagent based RT-PCR analysis. In kind it is functional, organism-based. Particulars: time 6.0 day. The essentials: as §4

Data set [19] in a line: Tmax in CD-1 mouse at 1 mg/kg, iv measured up to 24 hrs by LC-MS analysis. In kind it is ADME, organism-based. Particulars: in vivo. The essentials: as §1
The subject of data set [20] is Mus musculus. Put plainly: Protection against cerulein-induced acute pancreatitis in C57BL/6J mouse assessed as reduction in inflammation at 30 mg/kg administered twice per day for 5 days followed by cerulein addition and measured 24 hrs post-last dose by H and E staining based histological analysis. In kind it is functional, organism-based. The settings on record: time 6.0 day. The procedure, abridged: as §3

Data set [21] has as its system Mus musculus. Put plainly: Protection against cerulein-induced acute pancreatitis in C57BL/6J mouse assessed as reduction in IL1-beta mRNA level at 3 mg/kg administered 24 hrs post-cerulein addition and measured after 24 hrs by Trisure-reagent based RT-PCR analysis. In kind it is functional, organism-based. The procedure, abridged: as §2
Data set [22] can be described thus: AUClast in CD-1 mouse at 1 mg/kg, iv measured up to 24 hrs by LC-MS analysis. In kind it is ADME, organism-based. Details: route intravenous, dose 1 mg/kg, time <=24. The settings on record: in vivo. The essentials:
as §1

Data set [23] can be described thus: Clearance in CD-1 mouse at 1 mg/kg, iv measured up to 24 hrs by LC-MS analysis. The settings on record: in vivo. It is filed as ADME, organism-based. The essentials: as §1
The test system of data set [24] is Mus musculus. Put plainly: Protection against cerulein-induced acute pancreatitis in C57BL/6J mouse assessed as reduction in TNF-alpha mRNA level at 3 mg/kg administered 24 hrs post-cerulein addition and measured after 24 hrs by Trisure-reagent based RT-PCR analysis. In kind it is functional, organism-based. The essentials: as §2
Data set [25] in a line: Cmax in CD-1 mouse at 1 mg/kg, ip measured up to 24 hrs by LC-MS analysis. In kind it is ADME, organism-based. Also on record: route intraperitoneal, dose 1 mg/kg, time <=24. Particulars: in vivo. The procedure, abridged: as §1
The test system of data set [26] is Mus musculus. As to the kind of experiment: Protection against cerulein-induced acute pancreatitis in C57BL/6J mouse assessed as reduction in inflammation at 30 mg/kg administered 24 hrs post-cerulein addition and measured after 24 hrs by H and E staining based histological analysis. In kind it is functional, organism-based. The procedure, abridged: as §3
In data set [27] the test system is Mus musculus. Put plainly: Protection against cerulein-induced acute pancreatitis in C57BL/6J mouse assessed as reduction in TNF-alpha mRNA level at 30 mg/kg administered 24 hrs post-cerulein addition and measured after 24 hrs by Trisure-reagent based RT-PCR analysis. It is filed as functional, organism-based. The procedure, abridged: as §2
The nature of data set [28]: Cmax in CD-1 mouse at 1 mg/kg, iv measured up to 24 hrs by LC-MS analysis. It is filed as ADME, organism-based. Details: route intravenous, dose 1 mg/kg, time <=24. Particulars: in vivo. The essentials:
as §1

Data set [29] in a line: Acute toxicity in CD-1 mouse assessed as effect on behavior at 5 to 80 mg/kg, ip administered daily for 5 days. It is filed as organism-based. The settings on record: in vivo, 120 h, dose 5-80 mg/kg, time 5 day. The procedure, abridged: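 Mice received the compound intraperitoneally once a day for five consecutive days at 5, 10, 20 and 80 mg/kg. Acute toxicity was judged from body weight during treatment, apparent behaviour problems and the presence of petechiae.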

Data set [30] can be described thus: Tmax in CD-1 mouse at 1 mg/kg, ip measured up to 24 hrs by LC-MS analysis. It is filed as ADME, organism-based. Particulars: in vivo. The essentials: as §1
A short description of data set [31]: Half life in CD-1 mouse at 1 mg/kg, iv measured up to 24 hrs by LC-MS analysis. In kind it is ADME, organism-based. Particulars: in vivo. The procedure, abridged: as §1

Activity calls are given as the source filed them. No cut-off for these calls is given here.

`CC(=O)N1CCC(NC(=O)NC23CC4CC(CC(C4)O2)C3)CC1`: the Selectivity ratio in data set [1], in data set [3], in [5], in [6], in data set [7] and in data set [8] was more than 100 throughout. Besides, the Selectivity ratio in data set [9], in data set [10] and in data set [11] was more than 100 throughout. Also, in data set [2], the Papp was 2.24 ×10⁻⁶ cm/s. Further, the efflux ratio at 2 h, 10 µM in [4] turned out to be 4.3.
As for `CC(C)S(=O)(=O)N1CCC(NC(=O)NC23CC4CC(CC(C4)O2)C3)CC1`, the AUClast in [12] is 34.67 ng·h/mL; in data set [22] it was 59.1 ng·h/mL. The outcome in [13], in [21] and in data set [24] was inactive. The result in [14], in [16], in data set [18], in data set [20], in data set [26] and in data set [27] was Active. Also, in [15], the apparent clearance CL/F is 474 mL/min/kg. The same compound returned an AUC in [17] of 35.2 ng·h/mL. The time of peak concentration (Tmax) in data set [19] and in data set [30] was 9.6 min each time. The compound also showed a CL in [23] of 279.5 mL/min/kg. The values for the highest concentration (Cmax) in [25] and in data set [28] were 117.33 ng/mL and 108.33 ng/mL, respectively. Further, the Activity result in data set [29] is given as “Non-Toxic”. For the same compound, the t1/2 in [31] is 168 min.

What is called Papp is the rate of passage across a membrane or cell layer, normalised by area and donor concentration. The efflux ratio is a quotient of directional permeabilities that is used to spot active efflux. In general, CL/F refers to the apparent clearance, not corrected for the fraction that reaches the circulation. The term AUC denotes concentration integrated over time. In general, Tmax refers to the time at which the peak concentration occurs. For orientation: Cmax means the highest concentration seen after dosing.

(Values after ChEMBL document CHEMBL4725350, “2-Oxaadamant-1-yl Ureas as Soluble Epoxide Hydrolase Inhibitors: In Vivo Evaluation in a Murine Model of Acute Pancreatitis” (J Med Chem, 2020).)
